# High-throughput results as filed in PubChem BioAssay.
# Compounds with a hit are over-represented: about 4.9% of the library has one in this group of screens.
# APP 5'UTR act = APP 5'UTR luciferase reporter activation; activation, % at 2 µM; 190,000 tested, 1% active; SH-SY5Y APP 5'UTR luciferase reporter, luminescence; zero percent = DMSO vehicle wells;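 active = activation above a set limit, based on mean plus 3 SD of controls, cut at about 140% in these data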
# NF-kB expr up = raises NF-kB expression in human neuronal cells | AID 1239 | NF-kB reporter expression; stronger effect = higher value | fold change at 12.5 µM | 190,000 tested, 1.6% active; in the data active = fold change above about 3.3
# STAT1 activator = activators of IFN-gamma induced STAT1 signaling; NIH 3T3 STAT1-luciferase reporter, luminescence; 100% = IFN-gamma alone, no compound; activation (% of control), % at 5.5 µM; 200,000 tested, 2.6% active;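 active = activation above the screen-wide mean activation plus 3 SD, cut at about 130% in these data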
# STAT3 activator = activators of IL-6 induced STAT3 signaling | 190,000 tested, 0.91% active | U3A cells, IL-6 STAT3-luciferase reporter, luminescence; 100% = signal with IL-6 EC80 alone | activation (% of control), % at 5.6 µM;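 active = activation above the screen-wide mean of compound activation plus 3 SD, cut at about 130% in these data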
#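 Material: STAT3-luciferase reporter U3A cells. Controls: IL-6-treated wells, 100% activation. Read-out: % activation versus median of IL-6-stimulated wells. Probe or stimulus: IL-6 stimulus at 33 ng/mL final. Timing: compound 1 h, then IL-6 6 h at 37 °C. Signal: reporter luminescence signal.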
# STAT1 blocker = inhibitors of IFN-gamma induced STAT1 signaling; NIH 3T3 STAT1-luciferase reporter, luminescence; 200,000 tested, 0.35% active; inhibition, % at 5.5 µM;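 active = inhibition above a set limit, the mean inhibition across all tested compounds plus 3 SD, cut at about 34% in these data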
# STAT3 blocker = STAT3 signaling inhibition; inhibition, % at 5.5 µM; AID 862; U3A cells, IL-6 STAT3-luciferase reporter, luminescence; host cell line lacks STAT1; 190,000 tested, 0.89% active;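 active = inhibition above the mean inhibition across all screened compounds plus 3 SD, cut at about 44% in these data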
# Hits are given with their value; . = inactive; / = not tested or not shown.
SMILES,APP 5'UTR act,NF-kB expr up,STAT1 activator,STAT3 activator,STAT1 blocker,STAT3 blocker
COc1ccc(C(=O)O/N=C(/c2ccccc2)c2ccncc2)cc1,.,.,.,.,.,.
CCOC(=O)c1ccc(N/C=C/C(=O)c2ccco2)cc1,.,5.2,.,.,.,.
Nc1nc2n(n1)C(=O)CC(c1ccccc1)N2 (configuration not stated),.,.,.,.,.,.
CC(C)N(Cc1nccn1C)C(=O)CCc1nnc(CCCc2ccccc2)o1,.,.,137,.,.,.
CCOC(=O)c1cnn(-c2nc(OCC)cc(OCC)n2)c1C,.,.,.,.,.,.
Cn1cc(CNCc2ccc(OC(F)(F)F)cc2)c(-c2ccc3c(c2)OCCO3)n1,.,.,.,.,.,56
COc1ccc(-c2nc3nc(C)cc(C)n3n2)cc1,/,.,129,.,.,.
O=C(NC(=S)N1CCCc2ccccc21)c1ccc([N+](=O)[O-])cc1,.,.,.,.,.,.
Cc1ccc(-c2cn3cccc(C)c3n2)cc1,154,7.7,.,.,.,.
CC(=O)Nc1cc(C(=O)OCC(=O)c2ccc(C)cc2)ccc1C,.,3.9,143.4,.,.,.
O=C(Cc1ccc([N+](=O)[O-])cc1)Nc1ccc(Cl)cc1,.,.,.,.,.,.
Cc1ccc(/C=N/Nc2nnc(Cl)c3ccccc23)cc1,159,9.3,131,.,.,.
O=c1sc2ccccc2n1CCOc1ccccc1,.,.,142,.,.,.
O=C(/C=C/c1cccs1)Nc1nccs1,.,.,134,.,.,.
Fc1cccc(/C=N/Nc2ncnc3nc[nH]c23)c1,.,.,138,.,.,.
O=C(CNCc1ccco1)Nc1ccc(Oc2ccccc2)cc1,.,.,.,.,.,.
O=C(N/N=C/c1ccccn1)c1ccc(Br)cc1,.,.,134,.,.,.
Cc1nc2cc(NC(=O)Nc3cccc4ccccc34)ccc2n1C,.,.,145,.,.,.
COc1ccc(/C(O)=C2/C(=O)C(=O)N(CCN3CCOCC3)C2c2ccccn2)cc1 (configuration not stated),.,.,143,.,.,.
Cn1c(=O)[nH]c2ccc([N+](=O)[O-])nc21,.,.,.,.,.,.
Clc1ccc(CSc2ccc(-c3ccco3)nn2)cc1,.,.,.,.,.,.
CCOc1ccccc1C(=O)N1CCN(c2ccc(C(F)(F)F)cn2)CC1,.,.,.,.,.,.
COc1ccc(-c2nc(-c3ccccc3)ncc2S(C)(=O)=O)cc1,.,.,.,.,.,.
c1ccc(Nc2nc(-c3ccncc3)cs2)cc1,.,.,145,.,.,.
Nc1ccc(/C=C/C(=O)c2cccs2)cc1,143,5.9,.,.,.,.
SMILES,APP 5'UTR act,NF-kB expr up,STAT1 activator,STAT3 activator,STAT1 blocker,STAT3 blocker
OC(COc1ccc2ccccc2c1Cl)CN1CCOCC1 (configuration not stated),.,.,134,.,.,.
CC(C)(/C=N/NC(=O)CSCc1ccc(Cl)cc1)CCC#N,.,.,.,.,.,.
CCOc1ccc(NC(=O)N2CCC(c3nc4ccccc4[nH]3)CC2)cc1,.,.,.,.,.,.
CC1=CC(C)=Nc2ccc(C)cc2N1,.,.,139,.,.,.
Cc1nc(N)sc1-c1csc(Nc2ncccn2)n1,177,.,.,.,.,.
Cc1cc(N2CCN(C(c3ccccc3)c3ccccc3)CC2)n2ncnc2n1,.,.,.,.,.,.
Cc1ccc(-n2nnnc2-c2nc3ccccc3s2)cc1,.,.,.,.,.,.
CCN(C(=O)CN(C)Cc1cccc(Cl)c1Cl)c1c(N)n(Cc2ccccc2)c(=O)[nH]c1=O,.,.,.,.,.,.
O=C(Nc1ccc(-c2cn3ccsc3n2)cc1)C1CCCC1,.,4,.,.,.,.
COc1ccc(-n2nnnc2S(=O)(=O)Cc2ccc(C(=O)O)cc2)cc1,.,.,.,.,.,.
N/C(=N\OC(=O)COc1ccccc1)c1ccc(Cl)cc1,.,.,.,.,.,.
CCOc1ccc(/C=C\C(C)=N\O)cc1,.,5.1,.,.,.,.
O=C(CNC(=O)c1ccccc1C(=O)O)c1ccccc1,.,.,130,.,.,.
CC(C)c1nnc(NC(=O)c2c(O)c3cccc4c3n(c2=O)CCC4)s1,.,.,.,.,.,.
O=c1oc(-c2cc3ccccc3o2)nc2sc3c(c12)CCCC3,226,.,.,.,.,.
Nc1ccc(Nc2nc(-c3cc4ccccc4oc3=O)cs2)cc1,.,9,144,.,.,.
Cc1cc(/C=N/NC(=O)c2cccc(N(C)C)c2)c(C)n1-c1cc(C(=O)O)cc(C(=O)O)c1,.,.,.,.,.,.
Cc1ccnc(NC(=O)Nc2cccc(F)c2)n1,150.1,/,144.9,.,.,.
CCCC1C2CN(C(C)C)CC=C2C(C#N)=C(N)C1(C#N)C#N (configuration not stated),.,.,.,.,.,.
Clc1ccc(Nc2nc(-c3ccncc3)cs2)cc1,.,/,137,.,.,.
Cc1nc(N)sc1-c1csc(N(C)c2ccc(O)cc2)n1,.,.,.,.,.,.
O=[N+]([O-])c1ccc2c(c1)ncn2-c1ccccc1,.,.,.,.,.,.
COc1cc(N2CCCC2)c(OC)cc1/C=c1/sc2nc3ccccc3n2c1=O,.,.,.,.,.,.
CCOC1=NN(c2ccccc2)C(=O)/C1=C\N(C)C,.,.,.,.,.,.
Cn1c(=O)n(C)c2cc(NS(=O)(=O)c3ccc(C(C)(C)C)cc3)ccc21,.,.,.,.,.,.
SMILES,APP 5'UTR act,NF-kB expr up,STAT1 activator,STAT3 activator,STAT1 blocker,STAT3 blocker
Cc1csc(SCC(=O)Nc2sc3c(c2C#N)CCC3)n1,.,.,.,.,.,.
O=C(Nc1cccc(F)c1)c1cccc(S(=O)(=O)N2CCOCC2)c1,.,.,.,.,.,.
CCOC(=O)c1c(C)[nH]c(C(=O)COC(=O)C2CC2C)c1C (configuration not stated),179.6,4.09,150.5,.,.,.
O=C(NN1C(=O)c2ccccc2C1=O)c1ccccc1[N+](=O)[O-],.,.,.,.,.,.
COc1ccc(N2CCCn3c2nc2c3c(=O)n(Cc3ccc(C)cc3)c(=O)n2C)c(OC)c1,.,.,.,.,.,.
COc1cccc(-c2csc(NC(C)=O)n2)c1,.,.,137,.,.,.
CSCCC(NC(=O)OC(C)(C)C)C(=O)Oc1ccc2c(=O)c(-c3ccc4c(c3)OCCO4)coc2c1 (configuration not stated),172.6,.,129.1,.,.,.
Cc1cccc(N/C=C/C(=O)c2cccs2)c1C,212.1,4.13,.,.,.,.
O=[N+]([O-])c1ccc(N2CCN(CCOCCO)CC2)c([N+](=O)[O-])c1,.,.,.,.,.,.
Cc1ncc([N+](=O)[O-])n1CC(=O)N/N=C/c1ccc(F)cc1,.,.,.,.,.,.
CC1CCN(c2oc(-c3ccccc3Cl)nc2C#N)CC1,.,3.7,.,.,.,.
CCO[C@H]1OC(C(=O)N2CCN(C)CC2)=C[C@@H](C2CC2)[C@@H]1CCCO,.,.,.,/,.,/
CC(=O)c1c(C)[nH]c(C(=O)Nc2nc(C)cs2)c1C,.,.,.,.,70,85
CC(C)(C)C1CCC(OCC(O)CN2CCN(c3ccccn3)CC2)CC1 (configuration not stated),.,.,.,.,.,.
